# Reference: ChEMBL document CHEMBL4513216, “Probing the Open Global Health Chemical Diversity Library for Multistage-Active Starting Points for Next-Generation Antimalarials” (ACS Infect Dis, 2020)
# Assay: Toxicity liver stage against HepG2, at 10uM
# Format: cell-based
# Set-up: test concentration 10 uM, cell line HepG2-A16-CD81EGFP
# Details: human, HepG2-A16-CD81EGFP cells; read-out: INHIBITION
# Method in brief: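 Uninfected HepG2-A16-CD81EGFP cells, 3 × 10^3 per well, 1536-well, plated on prespotted compound at 10 μM final, parasite-free screening media added to match infected plates; puromycin 10 μM positive, DMSO 0.5% negative; run in parallel with 48 h PbLuc assay at 37 °C, 5% CO2; viability by CellTiter-Glo luminescence, normalized to controls.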
row,Structure (SMILES),cytotoxicity at 10 µM
1,Cc1ccc(F)c(C(=O)N2CCC(Nc3ccc(C)nn3)CC2)c1,-3.78%
2,Cc1ccc(C2(CN(C)Cc3snnc3C)CCNCC2)nc1,-0.355%
3,Nc1nnc(CCNC(=O)c2cccc(C3CCCNC3)c2)s1 (stereo unspecified),2.9%
4,Cc1ccc(C2(CN3CCCC3)CCNCC2)nc1,-12.8%
5,O=C(CC1COCCN1)N1CCCN(C2Cc3ccccc3C2)CC1 (stereo unspecified),-139%
6,CNC(=O)C1(c2cnccn2)CCCN1C(=O)c1ncccc1C (stereo unspecified),4.22%
7,Cc1nn(C)c2cn(CC(=O)NC3CCSCC3)nc12,0.243%
8,Cc1cnc(NC2CCc3c(ccc(=O)n3CC3CC3)C2)nc1 (stereo unspecified),-137%
9,O=C1[C@@H]2CCN(CC3CC3)C[C@@H]2OCCN1c1ccsc1,10.5%
10,COc1cc2c(cc1OC)S(=O)(=O)N(Cc1cccc(C)c1)C2=O,5.98%
11,CNCc1cn(CC2CCN(Cc3cccs3)CC2)nn1,-4.47%
12,CCCOCC(=O)N1CCCC(c2nnc(CN3CCCCC3)n2C)C1 (stereo unspecified),-2.34%
13,COc1cc(CNCC(O)c2ccccc2)cc2c1OCO2 (stereo unspecified),-13%
14,CN(Cc1ccnc2ccccc12)C1CCS(=O)(=O)C1 (stereo unspecified),4.36%
15,c1cncc(N2CCOCC3(CN(Cc4cccs4)CCO3)C2)c1 (stereo unspecified),-79.7%
16,COCc1nc(C2CCN(Cc3nccn3C)CC2)no1,-14.2%
17,CN(C)S(=O)(=O)N1CCCC(c2cccc(Cc3ccccc3)n2)C1 (stereo unspecified),20.5%
18,Cc1ccc(C(=O)Nc2nc(C)no2)cc1,-1.81%
19,CC(C)(C)c1nnc(CN2CCN(CC(O)c3ccccc3)CC2)o1 (stereo unspecified),-12.8%
20,Cc1noc(C2CCN(C(=O)c3c(C)noc3C)CC2)n1,5.65%
21,CC(C)c1[nH]c2ncccc2c1CN1CCC(O)CC1,2.57%
22,CCSCCC(=O)NC1CCN(C(C)c2ccccc2)CC1 (stereo unspecified),-1.22%
23,CC(C)NC(=O)COc1ccc(-c2nc(C(C)C)no2)cc1,5.67%

row,Structure (SMILES),cytotoxicity at 10 µM
1,CCN1CCC(CNC(=O)C(c2ccc(F)cc2)N(C)C)(N(C)C)CC1 (stereo unspecified),-0.288%
2,CN(C)c1cc(C(F)(F)F)cc(-c2ccc(C(=O)O)cc2)n1,9.15%
3,CN(CCCc1cnn(C)c1)Cc1cc2n(n1)CCNC2,11.1%
4,O=C(c1cc(C2CC2)nc2onc(-c3ccccc3)c12)N1CCOCC1,-40.5%
5,CCOc1ccc(CC(=O)Nc2cnccc2SCCCO)cc1,7.94%
6,CCC(=O)N1CCC(Cc2ccccc2-c2ccccc2F)(C(N)=O)C1 (stereo unspecified),-10.8%
7,c1ccc(-c2nc(CN3CCCC(Cn4cncn4)C3)no2)cc1 (stereo unspecified),3.71%
8,COc1ccc(CNC(=O)CN2CCc3ccccc32)cc1,10.5%
9,COc1ncc(C(=O)N2CCCC3(C=Cc4ccccc4O3)CC2)cn1 (stereo unspecified),7.61%
10,COc1ccc(Oc2ccc(CNC(=O)C3CCS(=O)(=O)C3)cn2)cc1 (stereo unspecified),-2.22%
11,CSCC[C@@H](CO)Nc1nc(-c2ccccn2)nc2c1c(C)nn2C,2.7%
12,CN1CCCN(C[C@@H]2CN(C(=O)N3CCOCC3)C[C@@H]2CO)CC1,-7.43%
13,Cc1nccn1C1(C(=O)O)CCN(Cc2ccc3c(c2)OCCO3)CC1,-1.53%
14,O=C(CCN1CCCCO1)N1CC[C@H](O)[C@@H](O)C1,-1.77%
15,CCn1nc2c(cc1=O)CN(c1nc3ccccc3s1)CC2,7.5%
16,CCCc1cnc(C)nc1NC(C)Cc1cnccn1 (stereo unspecified),-7.96%
17,O=C1N[C@@H]2CCN(C(=O)C3CCCC3)[C@@H]2C(=O)N1c1ccc(F)cc1,-1.1%
18,CS(=O)(=O)N1CCN(C(=O)c2[nH]c3ccc(Cl)cc3c2Cl)CC1,24.6%
19,COc1ccc2c(c1)C(=O)NC1(CC2)CCN(Cc2cccnc2)C1 (stereo unspecified),0.295%
20,CC(C)c1nnc2n1CCN(C(=O)c1cc(Cl)c[nH]1)C2,-11.4%
21,CC(C)CS(=O)(=O)CC(=O)N1CCCC1c1noc(C2CC2)n1 (stereo unspecified),13.4%
22,COCCn1c(-c2cccc(OC)c2)cnc1NC(=O)NC1CCCC1,12.3%
23,CCN(C)Cc1nc(-c2ccccc2NS(C)(=O)=O)oc1C,3.63%

row,Structure (SMILES),cytotoxicity at 10 µM
1,CCN(Cc1cnn(C)c1)C[C@H]1CC[C@@H](Cc2ccc(C)nc2)O1,5.24%
2,CC(C)(C)NC(=O)[C@@H]1Cc2ccccc2CN1Cc1cccs1,-2.14%
3,CCC(CC)C(=O)N1CCC2(CC1)c1ccccc1[C@@H](OC)[C@@H]2O,6.75%
4,Cc1cc(C(=O)N2CCCC2c2noc(C(C)C)n2)c(C)o1 (stereo unspecified),-3.54%
5,N#CCc1ccc(NC(=O)CNc2ccc(Br)cc2F)cc1,0.997%
6,c1cnc(-c2nc(CNC3CCc4ncnn4C3)cs2)nc1 (stereo unspecified),-5.66%
7,CC(c1cccc(Cl)c1)N1CCN(S(C)(=O)=O)CC1 (stereo unspecified),1.81%
8,O=C([C@H]1CCCO1)N1CC[C@H](O)[C@@H]1Cc1ccncc1,6.38%
9,Cc1cc(C)n(CCC(=O)OCC(=O)N2CCc3sccc3C2)n1,8.52%
10,CN(C)Cc1cc(=O)n2c(n1)CN(S(=O)(=O)C1CC1)CCC2,4.53%
11,Cc1nn(C)c2ncnc(NCC(O)CN3CCCCC3)c12 (stereo unspecified),1.2%
12,Cc1nc(N2CCN(C)CC2)ncc1C(=O)N1CCN(C)CC1,3.85%
13,Cc1cc(-c2cnc(NC3CCCCC3)nc2-c2ccco2)on1,-16.4%
14,O=C(c1ccccn1)N1Cc2ccccc2OC2(CCOCC2)C1,-12.9%
15,CN1CCN(CC(NCc2ccc(F)cc2)c2ccccc2)CC1 (stereo unspecified),-15.7%
16,CC(C)c1ncc2c(n1)CN(Cc1nc(-c3ccoc3)no1)CC2,-3%
17,CN(CCc1ccccn1)C(=O)c1cn(CCN2CCNCC2)nn1,-8.48%
18,COc1ccccc1CN(Cc1nc(C)no1)C1CC1,2.77%
19,CC(C)N[C@@H]1CO[C@H](CNC(=O)Nc2ccccc2)[C@H]1O,1.53%
20,O=C(CN1CCN(c2nccs2)CC1)Nc1cccnc1,-4.23%
21,COc1cnc(C2(O)CCN(C(=O)c3scnc3C)CC2)c(OC)n1,-6.41%
22,Cc1cc(NC(=O)NCCc2ccsc2)n(C)n1,12.3%
23,COc1cc(N2CCC3(CCN(Cc4csc(C)n4)C3)CC2)ncn1,-118%

row,Structure (SMILES),cytotoxicity at 10 µM
1,O=C(Nc1ccnc2ccnn12)c1ccc(N2CCC(O)CC2)cc1,53.4%
2,O=C(C1CC1)N1CC[C@H]2C(=O)N(c3ccsc3)CCO[C@H]2C1,9.85%
3,CC(C)c1nc(CN(C)Cc2ccc(O)c(C(=O)O)c2)cs1,-4.24%
4,CCc1nnc2n1CC(CNCC1CCCC1)CC2 (stereo unspecified),-3.98%
5,CCNC(=O)[C@@H]1C[C@H](N)CN1c1cc(C(F)(F)F)nc(N(C)C)n1,-14.1%
6,CC(C)c1cc(=O)[nH]c(-c2ccccc2CN2CCCCCC2)n1,-2.1%
7,CCn1cc(-c2cc(C(F)(F)F)n(CCCN)n2)cn1,-7.86%
8,CCC(CC)N(C)S(=O)(=O)c1ccc(CCNC(C)=O)s1,-3.45%
9,Cc1nn(C)c(N(C)C)c1CNCc1cccc(Cn2ccnc2)c1,-12%
10,Cc1ncccc1CNc1ccc(OCCO)nc1,-1.78%
11,CCn1cc(Cl)c(C(=O)NCCCN(C)C)n1,9.46%
12,O=C(NC1CC1)[C@H]1CC[C@@H]2[C@@H](CCN2Cc2ccsc2)O1,1.42%
13,CCc1cc(=O)[nH]c(-c2ccc(NC(CO)CC(C)C)nc2)n1 (stereo unspecified),-146%
14,O=C(c1cccc2cccnc12)N1CC[C@@]2(CCCO2)[C@@H](O)C1,-23.8%
15,CC(C)CCN1C2(CCN(C(=O)C3(C)CC3)C2)c2ccccc2S1(=O)=O (stereo unspecified),-7.42%
16,COCCNC(=O)C1CN(Cc2cccc(C)n2)Cc2ccnn2C1 (stereo unspecified),-79.2%
17,O=C(Nc1nccs1)NC1CCN(Cc2ccccc2)CC1,-7.07%
18,CN(C)C(=O)CN1CCCC12CCCN(c1ncc(F)cn1)C2 (stereo unspecified),-2.51%
19,COCCN(C)S(=O)(=O)c1cc(C)cc(F)c1,3.49%
20,COC(=O)CNC(=O)C1CCN(S(C)(=O)=O)CC1,2.91%
21,Cc1noc(C)c1CNC(=O)Nc1ccc(N2CCOC2=O)cc1,-2.93%
22,CCn1c(CNCC2CCCN2c2cccnn2)nc2ccccc21 (stereo unspecified),-10.2%
23,C=Cc1ccc(C(=O)N2CCCC(Nc3ccccc3)C2)cc1 (stereo unspecified),-9.01%

row,Structure (SMILES),cytotoxicity at 10 µM
1,CC(C)CCN1CC2(CCN(C(=O)C3(C)CC3)CC2)OC1=O,1.84%
2,CC(=O)N(C)c1nc(CN2CCOC(Cn3cc(C)cn3)C2)cs1 (stereo unspecified),-7%
3,COC(=O)C(c1cc(F)ccc1F)N(C)C(=O)c1csnn1 (stereo unspecified),0.144%
4,CC(C)CN1CCN(C(=O)c2cccnc2-n2cncn2)CC1,1.53%
5,COc1ccccc1CN1CC(OC)CN(C(=O)OCC(C)C)CC1=O (stereo unspecified),-12%
6,C[C@@H]1CN(Cc2cc3ccccc3n2C)CC[C@]1(C)O,8.35%
7,Cc1ccc(C(=O)N2CCn3cc(CN4CCCCC4)nc3C2)o1,4.75%
8,Cc1nc(CN2CCC3(CCN(Cc4cnn(C)c4)C3)C2=O)cs1 (stereo unspecified),6.81%
9,COCCNC(=O)c1nc2c(s1)CCCN2c1ccc(C)nn1,8.33%
10,Cc1nc(C)c2c(n1)CCN(C(=O)CN(C)C)CC2,-4.51%
11,COC(=O)c1cccn1C1CCN(CC(=O)NC2CCCCC2)CC1,-8.21%
12,CN(C)c1ncccc1CNCc1cccc(O)c1,5.05%
13,COc1ccnc(CNc2cc(C3CC3)ncn2)c1,-7.64%
14,N#Cc1cccc(N2CCCC3(CN(C(=O)c4ccc[nH]4)CCO3)C2)c1 (stereo unspecified),13.3%
15,N#Cc1cccc(CN2CCC3(CC2)CC(c2ccncc2)C(=O)N3)c1 (stereo unspecified),3.44%
16,CCOc1ccc2[nH]c(=O)c(CN3CCN(S(N)(=O)=O)CC3)cc2c1,-6.39%
17,CNC(=O)[C@@H](C1CCCCC1)N1CCC[C@H]1C(=O)N(C)CCN(C)C,-0.39%
18,O=C(CCC1CCCN(S(=O)(=O)C2CC2)C1)Nc1ccc(Cl)cc1 (stereo unspecified),3.69%
19,O=C(CSc1ccc2c(c1)OCCO2)NS(=O)(=O)c1ccccc1F,1.98%
